For series [1], the target named is T1, DNA excision repair protein ERCC-1/DNA repair endonuclease XPF (Homo sapiens, UniProt P07992+Q92889).
T1 sequence (P07992 whole entry): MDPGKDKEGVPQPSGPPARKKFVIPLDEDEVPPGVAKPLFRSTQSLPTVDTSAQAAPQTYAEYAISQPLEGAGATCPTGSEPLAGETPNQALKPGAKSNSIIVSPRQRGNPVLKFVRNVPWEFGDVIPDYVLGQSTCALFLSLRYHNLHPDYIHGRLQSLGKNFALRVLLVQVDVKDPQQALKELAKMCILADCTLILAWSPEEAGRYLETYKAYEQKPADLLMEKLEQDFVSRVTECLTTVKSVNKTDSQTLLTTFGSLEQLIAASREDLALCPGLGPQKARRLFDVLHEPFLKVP
T1 sequence (Q92889 whole entry): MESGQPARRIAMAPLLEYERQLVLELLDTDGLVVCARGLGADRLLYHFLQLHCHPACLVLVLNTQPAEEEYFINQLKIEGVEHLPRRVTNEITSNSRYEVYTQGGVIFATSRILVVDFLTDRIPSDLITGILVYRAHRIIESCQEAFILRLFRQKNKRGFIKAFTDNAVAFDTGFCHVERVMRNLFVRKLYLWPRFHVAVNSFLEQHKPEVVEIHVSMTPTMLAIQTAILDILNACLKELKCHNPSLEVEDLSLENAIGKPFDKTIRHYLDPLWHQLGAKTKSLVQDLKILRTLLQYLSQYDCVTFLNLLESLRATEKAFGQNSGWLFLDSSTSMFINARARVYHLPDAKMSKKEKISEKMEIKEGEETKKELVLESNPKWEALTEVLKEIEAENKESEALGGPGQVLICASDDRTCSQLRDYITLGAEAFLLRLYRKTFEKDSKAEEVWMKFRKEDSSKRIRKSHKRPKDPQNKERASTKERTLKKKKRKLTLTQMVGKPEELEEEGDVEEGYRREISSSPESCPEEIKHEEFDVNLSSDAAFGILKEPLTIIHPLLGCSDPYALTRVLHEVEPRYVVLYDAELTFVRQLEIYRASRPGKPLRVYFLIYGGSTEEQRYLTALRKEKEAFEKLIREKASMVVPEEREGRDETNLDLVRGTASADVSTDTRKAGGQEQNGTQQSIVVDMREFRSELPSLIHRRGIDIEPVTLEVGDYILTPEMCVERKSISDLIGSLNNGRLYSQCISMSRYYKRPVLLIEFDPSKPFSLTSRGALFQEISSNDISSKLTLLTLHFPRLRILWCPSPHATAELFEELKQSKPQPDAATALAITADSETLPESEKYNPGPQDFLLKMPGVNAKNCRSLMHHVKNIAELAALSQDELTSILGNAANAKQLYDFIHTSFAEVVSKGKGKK
Briefly: Binding affinity to ERCC1-XPF (unknown origin) by SPR assay. The series is classed as protein-complex assay. On the technique in general: SPR reads the build-up and loss of mass on a sensor chip optically.

A further series relates to HepG2. The series can be described thus: Cytotoxicity against human HepG2 cells. In kind it is cell-based. The method, boiled down: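 Hep-G2 cells exposed to compound at concentrations up to 10 μM; toxicity assessed.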
The target in the next series is Flap endonuclease 1 (Homo sapiens, UniProt P39748). The series can be described thus: Inhibition of FEN1 (unknown origin).
Sequence of Flap endonuclease 1 (P39748 whole entry): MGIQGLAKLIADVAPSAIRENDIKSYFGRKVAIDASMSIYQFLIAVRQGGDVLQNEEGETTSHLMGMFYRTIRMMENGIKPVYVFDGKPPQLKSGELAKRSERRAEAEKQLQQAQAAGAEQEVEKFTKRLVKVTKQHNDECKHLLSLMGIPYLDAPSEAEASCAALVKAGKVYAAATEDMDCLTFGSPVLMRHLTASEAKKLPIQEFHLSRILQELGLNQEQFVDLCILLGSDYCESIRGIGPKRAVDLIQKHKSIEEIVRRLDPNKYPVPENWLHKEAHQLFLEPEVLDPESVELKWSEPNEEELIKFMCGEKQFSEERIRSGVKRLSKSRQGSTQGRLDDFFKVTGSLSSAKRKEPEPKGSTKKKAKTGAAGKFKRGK
Series [2] concerns A-375. Briefly: Cytotoxicity against human A375 cells assessed as reduction in cell number at 4.89 uM incubated for 5 days. In kind it is cell-based. To be noted: a-375, 120 h, 4.96 µM, in the assay text read “4.96 uM” for “4.89 uM”. In short, it runs like this: (§1)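 A375 melanoma cells treated with compound alone over 0.6–10 μM for 5 days; cell count determined by high-content imaging. Data from 4 separate experiments, error bars SD.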

Series [3] concerns the target T2, DNA excision repair protein ERCC-1/DNA repair endonuclease XPF (Homo sapiens) (UniProt P07992+Q92889). As to conditions: A-375, 2.48 uM.
The target in a further series is T3, Deoxyribonuclease-1 (Homo sapiens, UniProt P24855).
T3 sequence (P24855 whole entry): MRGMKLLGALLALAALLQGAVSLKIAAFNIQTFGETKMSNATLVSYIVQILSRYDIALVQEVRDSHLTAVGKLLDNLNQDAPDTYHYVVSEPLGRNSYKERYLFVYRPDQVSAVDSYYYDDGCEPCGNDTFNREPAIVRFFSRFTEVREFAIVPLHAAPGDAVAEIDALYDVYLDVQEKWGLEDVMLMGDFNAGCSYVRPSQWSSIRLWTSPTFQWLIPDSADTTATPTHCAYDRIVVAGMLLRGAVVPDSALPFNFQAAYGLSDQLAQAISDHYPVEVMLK
Briefly: Inhibition of DNAse1 (unknown origin).

Series [4] deals with T2, DNA excision repair protein ERCC-1/DNA repair endonuclease XPF (Homo sapiens). As to conditions: A-375, 0.624 uM.
The nature of series [5]: Half life in human liver microsomes. The series is classed as ADME. (In general: Liver microsomes are vesicles of endoplasmic reticulum, rich in cytochrome P450 enzymes.)
Series [6] can be described thus: Lipophilicity, log D of the compound. The series is classed as physicochemical. To be noted: octanol/water.
Series [7] has as its target T2, DNA excision repair protein ERCC-1/DNA repair endonuclease XPF (Homo sapiens). The series can be described thus: Inhibition of ERCC1-XPF in human A375 cells assessed as induction of delay in DNA repair by measuring cumulative frequency of cells at 10 uM pre-incubated for 1 hr before 5 uM cisplatin exposure for 1 hr and measured after 6 hrs by […] based gammaH2AX foci assay (reference value: 45.43%). In kind it is cell-based. More on the design: scale not given: the % may be the effect or the level left. As to conditions: A-375. In short, it runs like this: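 A375 cells pretreated with compound (10 μM) for 1 h, then 5 μM cisplatin for 1 h to induce damage, with continued compound exposure for 6 h. γH2AX foci per cell quantified by immunofluorescence with specific antibody and high-content imaging; cumulative Gaussian fit of foci distribution. 2 representative experiments, triplicates each, error bars SEM.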

A short description of series [8]: Half life in mouse liver microsomes. The series is classed as ADME.
The target in series [9] is T2, DNA excision repair protein ERCC-1/DNA repair endonuclease XPF (Homo sapiens). To be noted: A-375, 4.96 uM.
Series [10] has the same target. As to conditions: A-375, 1.28 uM.
The target is the same in series [11]. As to conditions: A-375, 10 uM.
The nature of series [12]: Apparent permeability by PAMPA method. The series is classed as physicochemical. On the technique in general: PAMPA measures passive passage across an artificial lipid membrane.
Series [13] addresses T1, DNA excision repair protein ERCC-1/DNA repair endonuclease XPF. The series can be described thus: Inhibition of ERCC1-XPF in human A375 cells assessed as reduction in direct nucleotide excision repair of UV-damaged pEGFP plasmid incubated for 234 hrs by recombinant GFP reporter assay. In kind it is cell-based, A-375. As to conditions: in the assay text read “24 hrs” for “234 hrs”. The method, boiled down:
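A375 cells co-transfected with UV-damaged or undamaged pEGFP plus pGL3 luciferase plasmid, treated with compound up to 60 μM for 24 h. GFP/luciferase ratio for damaged plasmid divided by that for undamaged, then normalized to no-compound controls to give % NER activity (DNA Repair Index); IC50 from plot against concentration.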

The target is the same in series [14]. The series can be described thus: Inhibition of ERCC1-XPF (unknown origin) by high-throughput fluorescence based in-vitro endonuclease assay. In kind it is protein-complex assay.
The test system of series [15] is A-375. Briefly: Cytotoxicity against human A375 cells assessed as reduction in cell number at 10 uM incubated for 5 days. In kind it is cell-based. To be noted: a-375, 120 h. In short, it runs like this: as §1

A value given as a limit tells only on which side of the number the result lay.

In general, Kd refers to a measure of binding affinity in units of concentration. In general, IC50 refers to the concentration at which inhibition is half-maximal. Usually half-life stands for how long it takes for the measured level to halve. As usually defined, the logD is the decadic logarithm of the distribution of all forms, ionised or not, between an organic phase and buffer at a given pH. In general, Papp refers to the rate of passage across a membrane or cell layer, normalised by area and donor concentration.

`O=C(Cc1ccc(Cl)cc1Cl)NCc1ccc(O)c(O)c1` yielded a dissociation constant Kd in series [1] of 30 µM. The Activity in the series on HepG2 is above 10 µM; in the series on A-375 [2] it was “Toxic”; in [7], 50.2%; in the series on A-375 [15] it was “Toxic”. The IC50 on Flap endonuclease 1 is above 100 µM; on Deoxyribonuclease-1, above 100 µM; in series [13], 15.6 µM; in [14], 0.63 µM. Also, the PF50 in series [3] stood at 1.51; in series [4], 1.08; in series [9], 1.68; in series [10], 1.15; in [11] it was 2.03. Also, the half-life stood at 28 min in series [5] and 23 min in series [8]. This compound also had a logD in series [6] of 2.7. Besides, the Papp in series [12] was found to be 3.9 ×10⁻⁶ cm/s.

The values are drawn from ChEMBL document CHEMBL3616382, “Catechols and 3-hydroxypyridones as inhibitors of the DNA repair complex ERCC1-XPF” (Bioorg Med Chem Lett, 2015).
